We go through 13 compounds from ChEMBL document CHEMBL1125279, “Neurochemistry of aging. 2. Design, synthesis, and biological evaluation of halomethyl analogues of choline with high affinity choline transport inhibitory activity” (J Med Chem, 1991).

A word on the IC50: it is the point on the concentration scale where inhibition reaches its midpoint.

Each structure is given as a SMILES string.

Format in all cases: functional
Test [1] is filed under the species Cavia porcellus. As to the kind of experiment: Relative potency with respect to acetylcholine in isolated guinea pig ileum preparations. Summed up: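 Guinea pig ileum segment in Tyrode's solution (NaCl 137 mM, KCl 2.68 mM, MgCl2 1.05 mM, CaCl2 1.80 mM, NaH2PO4 0.42 mM, NaHCO3 11.90 mM, glucose 5.55 mM), contents flushed. Contractions to 3–7 concentrations recorded by polygraph and compared against concentration responses to acetylcholine and choline.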

The species named for test [2] is Cavia porcellus. As to the kind of experiment: Relative potency with respect to choline in isolated guinea pig ileum preparations.
The species named for the next test is Rattus norvegicus. Nature of the test: Concentration required to inhibit 50% of the transport of [3H]choline into synaptosomes, using rat hippocampal synaptosomes. Particulars: Hippocampus. Summed up:
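Rat hippocampus dissected on ice, homogenized in 0.32 M sucrose; P2 pellet (12000g, 20 min) resuspended in sucrose. Synaptosomes incubated with [3H]choline and increasing inhibitor concentrations, 8 min at 30 °C; filtered, washed three times, lysed in water, tritium counted. High-affinity uptake = standard-medium minus sodium-free accumulation, per mg protein (Lowry); IC50 from percent inhibition.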

Regarding `CC(=O)OCC[N+](C)(C)CI.[I-]`, the Relative potency in the test filed under Cavia porcellus [1] is listed as 0.11.

`CC(=O)OCC[N+](C)(C)CBr.[Br-]` gave a Relative potency in the test filed under Cavia porcellus [1] of 0.05.

In the test filed under Cavia porcellus [2], `CC(O)C[N+](C)(C)CBr.[Br-]` (stereo unspecified) had a Relative potency of 0.04. Besides, in the test listed under Rattus norvegicus, inhibition was half-maximal at 56 µM (IC50).

Consider `C[N+](C)(CCl)CCO.[I-]`, for which, in the test listed under Cavia porcellus [2], the Relative potency is on record as 0.13. The half-maximal inhibitory concentration (IC50) in the test listed under Rattus norvegicus was determined as 0.92 µM.

Regarding `CC(=O)OC(C)C[N+](C)(C)CI.[I-]` (stereo unspecified), in the test listed under Cavia porcellus [1], the Relative potency worked out at 0.02.

As for `C[N+](C)(CBr)CCO.[Br-]`, the Relative potency in the test listed under Cavia porcellus [2] is reported as 0.14. In addition, in the test listed under Rattus norvegicus, the IC50 was determined as 0.87 µM.

On to `CC(=O)OCC[N+](C)(C)C.[I-]` [ACETYLCHOLINE IODIDE], for which the Relative potency in the test filed under Cavia porcellus [1] came out at 1.

`C[N+](C)(CI)CCO.[I-]` returned a Relative potency in the test listed under Cavia porcellus [2] of 0.33. This compound had an IC50 in the test filed under Rattus norvegicus of 0.49 µM.

With `CC(=O)OCC[N+](C)(C)CCl.[I-]`, the Relative potency in the test listed under Cavia porcellus [1] stood at 0.09.

As for `C[N+]1(C)CCOC1.[Br-]`, the Relative potency in the test listed under Cavia porcellus [2] is 4.25. Besides, the IC50 in the test listed under Rattus norvegicus was 78 µM.

As to `CC1C[N+](C)(C)CO1.[Br-]` (stereo unspecified), the Relative potency in the test filed under Cavia porcellus [2] is 2. Further, it took 200 µM to reach half-maximal inhibition in the test filed under Rattus norvegicus (IC50).

In turn, `CC(O)C[N+](C)(C)CI.[I-]` (stereo unspecified) displayed a Relative potency in the test filed under Cavia porcellus [2] of 0.1. In addition, in the test listed under Rattus norvegicus, the half-maximal inhibitory concentration (IC50) was 50 µM.

For the compound `CC(O)C[N+](C)(C)CCl.[I-]` (stereo unspecified), in the test filed under Cavia porcellus [2], the Relative potency is listed as 0.05. This compound displayed a concentration for half-maximal inhibition (IC50) in the test filed under Rattus norvegicus of 130 µM.
